Results as given in PMC11797553 (Science Advances, 2025).
Ends that are not written are not given here.

Key:
mammalian cells = assay: Cytotoxicity assay; type: cell-based, human; details: for cytotoxicity: in words, MTT, HaCaTs and HUVECs, 24 h; for concentration inducing cytotoxicity relative to MICs: cytotoxic concentration / MIC
Summary of the method: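 HUVECs and HaCaTs in log phase were trypsinised, adjusted to 5 × 10^4 cells/ml, seeded and left to adhere overnight. Cells were exposed to a range of peptide concentrations (peptides in sterile water) for 24 h at 37°C, 5% CO2, with untreated wells as controls. MTT (5 mg/ml stock) was added for 4 h, the supernatant was removed, formazan was dissolved in DMSO, and A490 was read.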

rat erythrocytes = assay: Hemolysis assay; type: cell-based, Sprague-Dawley rats; details: for concentration inducing hemolysis relative to MICs: hemolytic concentration / MIC
Summary of the method: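 Sprague-Dawley rat blood was drawn from the abdominal aorta into heparin. RBCs were centrifuged, washed and made up as a 10% suspension in saline. Peptides, twofold-diluted in saline, were incubated with the RBCs at 37°C for 1 h, then spun 10 min, and supernatant A540 was read. Controls were saline (0%) and 1% Triton X-100 (100%). Hemolysis % = (Am − An)/(Ap − An) × 100.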

[1] = test system: six strains of pathogenic fungi and five strains of pathogenic bacteria; assay: MIC determination, whole panel of fungi and bacteria; type: cell-based; details: in words
A. baumannii GD003 = assay: Drug resistance development, serial passage; type: cell-based, Acinetobacter baumannii; details: A. baumannii GD003, serial passage at sub-MIC for 30 days, 96-well plates
Summary of the method: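 A. baumannii GD003 was activated in liquid culture and grown 12 h. It was diluted to 5 × 10^5 cells/ml in MHB and tested by broth microdilution in 96-well plates (37°C, 24 h; MIC = lowest concentration with no visible growth). Cells from the half-MIC well were carried into the next round and the MIC was re-measured, repeating over 30 days.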

A. baumannii = assay: Murine lung infection; type: in vivo, BALB/c mice; details: 40 mg/kg intravenously for three consecutive days

GIWDMIRKVRTVIRKAKQIKTFINGKGVQ [AMP-11]
cytotoxicity (mammalian cells): moderate cytotoxicity
hemolytic activity (rat erythrocytes; in words, 10% rat RBC, 37°C, 1 h (Fig. 3A)): potent hemolytic activity

VTFVRLAGVASAVKTKAG [peptide 26]
antimicrobial activity [1]: lacks antimicrobial activity

WFHFFQRGSYNGI [AMP-29]
concentration inducing cytotoxicity relative to MICs (mammalian cells): > 32 fold
cytotoxicity (mammalian cells): low cytotoxicity
concentration with hemolytic activity (rat erythrocytes; 10% rat RBC, 37°C, 1 h): 50 µM
concentration inducing hemolysis relative to MICs (rat erythrocytes): 4 fold

WLGSKIKAAKMKVGMWGAVGLRHN [AMP-24]
concentration inducing cytotoxicity relative to MICs (mammalian cells): at least 32 fold
cytotoxicity (mammalian cells): low cytotoxicity
MIC after 30 passages of induced resistance (A. baumannii GD003): 12.5 µM
concentration inducing hemolysis relative to MICs (rat erythrocytes): at least 32 fold
H&E staining of off-target tissues (heart, liver, kidney) (A. baumannii): no obvious immune cell infiltrations were observed
